Assay outcomes from PubChem.
In the library only some 5.2% were active in any assay of this set; here they are far more common.
WNV protease inh – inhibitors of WNV NS2B-NS3 protease, primary screen, biochemical, fluorogenic substrate; Genome polyprotein (West Nile virus), P06935; 65,000 tested, 0.18% active; AID 577, 2007; z-score (concentration not given with the values); fluorogenic substrate Ex360/Em465; active compounds read low; in the data active means z-score below about -3
M1 antag – antagonists of rat M1 muscarinic receptor; 64,000 tested, 3.4% active; Muscarinic acetylcholine receptor M1 (Rattus norvegicus), P08482; CHO-M1 cells, Fluo-4 calcium, ACh EC80 antagonist mode; active compounds read low; B-score at 10 µM; AID 628, 2007;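 active means calcium fluorescence response, raw or row-and-column corrected B-score, differing from the plate sample mean either way at a set confidence level, mostly lower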
M1 ag – M1 muscarinic receptor agonists, primary screen, CHO-M1 cells, Fluo-4 calcium, agonist mode; Muscarinic acetylcholine receptor M1; Fluo-4 calcium fluorescence; active compounds read high; B-score at 10 µM; 64,000 tested, 3% active;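 active means fluorescence rise, raw or as B-score row- and column-corrected plate score, outside the 99.7% band of its plate's samples, either direction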
AP complement – alternative complement pathway inhibitors, primary screen, biochemical, ELISA, human serum, orthogonally pooled compounds; LPS-coated ELISA, C3 deposition; tested in compound mixtures; inhibition, % at 5 µM; 62,000 tested, 0.08% active;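 active means inhibition above 30% in each of the two pooled mixtures holding the compound, so the lower value exceeds 30%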
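Test system: human serum complement alternative pathway, C3 deposition onto LPS / Medium: Mg2+-EGTA GVB++ buffer containing human serum at 1:15 dilution / Probe or stimulus: Plate-bound LPS / Times: 1 h at 37 °C / Signal: ELISA with HRP anti-human C3 antibody, TMB substrate, absorbance 450 nm / Measure: percent inhibition / Repeats: two pool placements per compound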
E coli WT exp – growth inhibitors of wild-type E. coli, primary screen, strain BW25113, expanded library, OD600. OD600 absorbance. growth inhibition, % at 100 µM. 98,000 tested, 0.15% active;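 active means growth inhibition above about 50% at one test dose, limit read from the data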;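 further: growth measured after 20 h incubation at 37 °C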
Ecoli tolC – growth inhibitors of E. coli tolC mutant, primary screen, strain BW25113 ΔtolC::kan, 384-well. OD615. growth inhibition, % at 10 µM (by protocol). 65,000 tested, 2.2% active;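 active means growth inhibition at or above a cutoff equal to the mean over every tested compound plus 3 SD, cut at about 60% in these data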;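 further: growth measured after 20 h incubation at 37 °C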
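Test system: tolC-deleted E. coli BW25113 | Medium: LB with kanamycin 50 µg/mL | Compound dosing: Single concentration, 10 µM final per compound | Schedule: 37 °C, 20 h exposure | Measured by: OD at 615 nm | Evaluation: Percent growth inhibition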
M1 ag confirm – rat M1 muscarinic receptor agonists, confirmation, CHO-M1 cells, Fluo-4 calcium, duplicate retest; fluorescence change (max-min) at 10 µM; AID 1488, 2009; Fluo-4 calcium fluorescence, agonist mode; actives lie on both sides; 1,700 tested, 19% active; shares compounds with M1 ag;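 active means fluorescence change differs from the solvent-only DMSO control mean at a set confidence level in both duplicate runs; inconclusive means differs from solvent-only control mean in just one of two runs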;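 further: an EC20 dose of acetylcholine follows compound addition during the same imaging run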
M4 agonist ctr – agonist activity at rat M4 receptor, confirmation, counter-screen for M1 allosteric modulator project, cell-based, agonist mode; fluorescence change (max-min) at 10 µM; 1,700 tested, 9% active; AID 1741, 2009; shares compounds with M1 ag; CHO M4/Gqi5 cells, Fluo-4 calcium fluorescence; actives lie on both sides;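 active means fluorescence change differing from the plate's solvent-only control wells at 99.7% confidence in both duplicates, whether higher or lower; inconclusive means differs from solvent controls in only one of two duplicates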
Target sequence (P08485 whole entry, looked up): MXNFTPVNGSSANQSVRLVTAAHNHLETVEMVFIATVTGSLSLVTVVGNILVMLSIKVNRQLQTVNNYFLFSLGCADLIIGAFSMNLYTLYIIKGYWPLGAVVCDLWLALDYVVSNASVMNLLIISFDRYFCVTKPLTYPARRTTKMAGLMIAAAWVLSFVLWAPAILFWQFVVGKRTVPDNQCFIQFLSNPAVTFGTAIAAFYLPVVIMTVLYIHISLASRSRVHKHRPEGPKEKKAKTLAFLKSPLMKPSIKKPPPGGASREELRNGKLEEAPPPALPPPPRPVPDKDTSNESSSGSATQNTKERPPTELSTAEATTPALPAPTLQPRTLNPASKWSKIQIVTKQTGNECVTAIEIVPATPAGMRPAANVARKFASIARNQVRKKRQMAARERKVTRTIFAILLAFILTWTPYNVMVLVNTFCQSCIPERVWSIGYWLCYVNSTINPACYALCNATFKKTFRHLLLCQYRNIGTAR
Large screens that a line does not name were inactive (follow-up assays come after a bar, where shown).

Cc1sc2ncnc(N3CCN(c4ncccn4)CC3)c2c1C	M1 ag 2 | M1 ag confirm inactive | M4 agonist ctr inactive
COc1ccc(OC)c(CN2CCN(C(=O)c3cccs3)CC2)c1	M1 ag 15 | M1 ag confirm inactive | M4 agonist ctr inconclusive
CCN(CC)CCN1C(=O)C(O)=C(C(C)=O)C1c1ccccc1 (stereo not given)	none (no result: E coli WT exp)
CCn1c(=O)cc(OCC(=O)Nc2ccccc2C#N)c2ccccc21	M1 ag 2.23 | M1 ag confirm inconclusive | M4 agonist ctr inactive
CCOC(=O)C(NC(=O)c1ccc(Cl)cc1Cl)(Nc1ccc(C)cc1)C(F)(F)F (stereo not given)	none (no result: WNV protease inh, M1 antag, M1 ag, AP complement, Ecoli tolC)
CCCCCC(=O)NC(=S)Nc1ccc(N2CCCCC2)c(Cl)c1	none (no result: WNV protease inh, M1 antag, M1 ag, AP complement, Ecoli tolC)
CCOC(=O)C1CCN(c2nc3ccccc3nc2C(C#N)C(=O)OC(C)C)CC1 (stereo not given)	M1 ag 27.8 | M1 ag confirm inactive | M4 agonist ctr inactive
O=c1cc(CSc2nnc(-c3cccs3)n2Cc2ccccc2)nc2sc3ccccc3n12	M1 ag 4.18 | M1 ag confirm inactive | M4 agonist ctr inactive
CC(C)C(C(=O)Nc1ccc(N2CCOCC2)cc1)N1C(=O)c2ccccc2C1=O (stereo not given)	none
Nc1nnc(N2CCc3ccccc32)s1	M1 ag 3.4 | M1 ag confirm inconclusive | M4 agonist ctr -72
CCOC(=O)c1c(NC(=O)CSc2nc3cccnc3n2C)sc(C(C)=O)c1C	none
COC(=O)C1=C(C)NC(=O)CC1c1cccc(Cl)c1Cl (stereo not given)	M1 ag 3.82 | M1 ag confirm inconclusive | M4 agonist ctr inactive
CC(C(=O)O)C1SC(=O)NC1=O (stereo not given)	none
CCOC(=O)CCc1c(C)nc(SCCN2CCCC2)c(C#N)c1C	none
COC(=O)C1CCN(c2nc3ccccc3nc2C(C#N)C(=O)OCC(C)C)CC1 (stereo not given)	none
COc1ccc(CCNc2oc(-c3ccccc3OC)nc2C#N)cc1	none
CCc1ccc(-c2nc(CSCC(=O)N3CCN(c4ccccn4)CC3)c(C)o2)cc1	M1 ag 4.6 (no result: AP complement) | M1 ag confirm inactive | M4 agonist ctr inconclusive
CCn1c(COc2ccc3c(c2)CCCC3)nnc1SCC(=O)Nc1nccs1	none
CCc1ccc(OCc2nnc(SCCN3CCOCC3)n2C)cc1	none
CCOc1ccccc1NC(=O)CN(c1cc(C)cc(C)c1)S(=O)(=O)c1c(C)noc1C	M1 ag 20 | M1 ag confirm inactive | M4 agonist ctr inactive
COc1ccc(S(=O)(=O)Nc2cccc(SC)c2)cc1OC	none
Nc1c(C(=O)c2ccccc2)oc2ccc(Br)cc12	M1 ag -2.2 | M1 ag confirm inconclusive | M4 agonist ctr inactive
Cc1cccc(NC(=O)Cn2cccc2)c1	none
CN(C)c1ccc2c(c1)OC(N)=C(C#N)C2c1cccc(F)c1 (stereo not given)	M1 antag -3.4, M1 ag 20 | M1 ag confirm 163 | M4 agonist ctr 120
OCCSc1nncn1/N=C/c1c[nH]c2ccccc12	none
O=S(=O)(Nc1cnc2ccccc2c1)N1CCCCCC1	M1 ag -2.5 | M1 ag confirm inactive | M4 agonist ctr inactive
